Shown is part of a subset that was picked to be rich in hits.
KDM4C inh: KDM4C (human) demethylase inhibition. hit rate 0.15% among 96,000. inhibition, % at 12.5 µM. GST-KDM4C 2-372, H3K9me3 peptide, LANCE TR-FRET. Q9H3R0;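 active means mean replicate inhibition above about 25%, with at least 55% of replicates also reaching it, limit read from the data, passing the limit was not always enough; inconclusive means only one of those two conditions met; inactive means neither condition met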
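Material: GST-tagged GASC-1 (JMJD2C) catalytic fragment, aa 2-372 / Quantity: enzyme final amount 10 nM / Medium: HEPES buffer, pH 7.5, plus ascorbate / Doses: one test concentration per compound / Incubation: 30 min reaction, 60 min detection, RT / Measured by: LANCE TR-FRET / Read-out: inhibition from TR-FRET ratio decrease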
IDH1 R132H inh: inhibitors of human IDH1 R132H. inhibition, % at 10 µM. O75874. IDH1 R132H reductase, diaphorase/resazurin fluorescence, 60 min. hit rate 0.18% among 70,000; in the data active means inhibition above about 34%; inconclusive means no clear call, values can overlap the other calls; inactive means below about 11%;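 further: 0% = DMSO and 100% = no enzyme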
Target sequence (O75874 whole entry R132H): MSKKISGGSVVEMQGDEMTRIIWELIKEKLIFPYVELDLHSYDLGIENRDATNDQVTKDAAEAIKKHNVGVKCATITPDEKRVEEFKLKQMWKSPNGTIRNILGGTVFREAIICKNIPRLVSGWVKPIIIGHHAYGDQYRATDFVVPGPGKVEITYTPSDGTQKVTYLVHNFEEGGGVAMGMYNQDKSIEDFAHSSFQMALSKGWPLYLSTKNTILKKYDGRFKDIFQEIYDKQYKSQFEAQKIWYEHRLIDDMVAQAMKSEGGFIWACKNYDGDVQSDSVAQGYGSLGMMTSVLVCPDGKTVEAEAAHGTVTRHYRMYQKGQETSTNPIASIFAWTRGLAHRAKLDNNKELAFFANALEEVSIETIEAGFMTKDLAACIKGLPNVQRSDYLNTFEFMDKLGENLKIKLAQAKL
T cruzi growth-1: inhibitors of T. cruzi proliferation | T. cruzi beta-gal in NIH3T3, GalScreen luminescence, 90 h | inhibition, % at 8.34 µM | hit rate 5.9% among 77,000 | AID 624255;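 active means mean inhibition above about 93%, with at least 55% of replicates each passing it, limit read from the data, passing the limit was not always enough; inconclusive means only one of those two conditions holds; inactive means neither condition holds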
T cruzi growth-2: blocks T. cruzi growth in NIH3T3 host cells; T. cruzi beta-gal in NIH3T3, GalScreen luminescence, 90 h; inhibition, % at 8.35 µM; shares compounds with T cruzi growth-1; AID 651739; hit rate 72% among 5,600;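 active means mean replicate inhibition above about 95% and at least 55% of replicates individually reaching it, limit read from the data; inconclusive means only one of the two criteria is met; inactive means neither criterion is met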
T cruzi growth-3: inhibitors of T. cruzi proliferation; shares compounds with T cruzi growth-1; hit rate 21% among 5,600; T. cruzi beta-gal in NIH3T3, GalScreen luminescence, 90 h; inhibition, % at 2.09 µM;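 active means mean inhibition above about 95%, with at least 55% of replicates also reaching it, limit read from the data; inconclusive means meets just one of the two conditions; inactive means meets neither condition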;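 further: plate controls were neutral control median for no effect and positive control median for full effect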
NIH3T3 tox: NIH/3T3 (mouse) viability loss; shares compounds with T cruzi growth-1; NIH/3T3 viability, CellTiter-Glo ATP luminescence, 90 h; cytotoxicity (signal decrease), % at 8.35 µM; hit rate 14% among 5,600;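 active means mean signal decrease across replicates above about 35% based on untreated-well scatter, with enough replicates individually passing, limit read from the data; inconclusive means no rule stated though some were filed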;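 further: 0% = median of neutral control wells and 100% = median of positive control wells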
3T3 cytotox 2: NIH/3T3 (mouse) viability loss; shares compounds with T cruzi growth-1; NIH/3T3 viability, CellTiter-Glo ATP luminescence, 90 h; inhibition, % at 24.9 µM; hit rate 56% among 5,600; AID 651744;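 active means mean loss of cell viability signal at or above a set limit, and enough replicates individually reaching it; inconclusive means meets only the mean limit or only the replicate share; inactive means meets neither condition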;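 further: 0% = median of neutral control wells and 100% = median of positive control wells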
Starred values were filed as active, the others as inactive; u = inconclusive; x = no result given.

SMILES	KDM4C inh	IDH1 R132H inh	T cruzi growth-1	T cruzi growth-2	T cruzi growth-3	NIH3T3 tox	3T3 cytotox 2
C[C@@H]1CN([C@H](C)CO)S(=O)(=O)c2ccc(-c3ccccc3)cc2O[C@@H]1CN(C)Cc1ccccn1	0	-1	-92	x	x	x	x
Cc1ccc(-c2nnc(SCC(=O)Nc3ccc(Br)c(C)c3)n2C)cc1	x	0	x	x	x	x	x
C[C@H](CO)N1C[C@H](C)[C@H](CN(C)S(=O)(=O)c2cccs2)OCCCC[C@H](C)Oc2ccc(NC(=O)Nc3ccc(C(F)(F)F)cc3)cc2C1=O	1	x	86	x	x	x	x
C[C@H](CO)N1C[C@H](C)[C@H](CN(C)C(=O)C2CC2)Oc2cc(C#CCN(C)C)ccc2S1(=O)=O	1	-1	95*	109*	92	-9	20
O=C(CSc1nnc(-c2ccc(Cl)cc2)n1-c1ccc(F)cc1)Nc1ccccc1Cl	x	0	x	x	x	x	x
COc1cc([N+](=O)[O-])ccc1NC(=O)CN(C)S(=O)(=O)c1ccccc1	x	0	x	x	x	x	x
CC(C)CC#Cc1ccc2c(c1)O[C@H](CN(C)C(=O)Cc1ccccc1)[C@@H](C)CN([C@H](C)CO)S2(=O)=O	4	2	125*	98*	u	-6	105*
COCC#Cc1ccc([C@H]2[C@@H](CO)N3CCCCN(Cc4cncnc4)C[C@H]23)cc1	0	x	109*	112*	56	17	15
Cc1cc(Cl)ccc1N(CC(=O)Nc1cc(Cl)cc(Cl)c1)S(C)(=O)=O	x	1	x	x	x	x	x
COCC(=O)N1[C@@H](C#N)[C@@H](c2ccc(C#CCC3CCCC3)cc2)[C@@H]1CO	-1	x	u	99*	90	17	103*
C[C@@H]1CCCCO[C@@H](CN(C)Cc2ccc(Cl)c(Cl)c2)[C@H](C)CN([C@@H](C)CO)C(=O)c2cc(NC(=O)Nc3ccc4c(c3)OCO4)ccc2O1	-1	x	104	x	x	x	x
Cc1ccc(S(=O)(=O)Nc2ccc3c(c2)C(=O)N([C@H](C)CO)C[C@H](C)[C@@H](CN(C)CC2CCCCC2)OCCCC[C@H](C)O3)cc1	1	x	48	x	x	x	x
COc1ccccc1NC(=O)N1CCCCN2[C@H](CO)[C@H](c3ccc(-c4cccc(F)c4)cc3)[C@H]2C1	-2	x	28	x	x	x	x
C[C@H](CO)N1C[C@H](C)[C@@H](CN(C)C(=O)Nc2ccc(F)cc2)Oc2cc(-c3ccncc3)ccc2S1(=O)=O	0	-1	93	x	x	x	x
Cc1cc(C)cc(N(CC(=O)O)S(C)(=O)=O)c1	x	0	x	x	x	x	x
C/C=C/c1ccc2c(c1)O[C@H](CN(C)Cc1cncnc1)[C@@H](C)CN([C@H](C)CO)S2(=O)=O	0	0	x	x	x	x	x
C[C@H](CO)N1C[C@H](C)[C@H](CN(C)S(=O)(=O)c2ccccc2F)Oc2ncc(C#Cc3ccccc3)cc2C1=O	x	0	-10	x	x	x	x
CCCNC(=O)[C@@H]1[C@@H](CO)[C@@H]2Cn3c(ccc(-c4cccc(OC)c4)c3=O)[C@H]1N2CCC	0	x	100*	52	11	7	14
N#C[C@@H]1[C@@H](c2ccc(C#Cc3ccccc3F)cc2)[C@H](CO)N1C(=O)c1cccnc1	-2	x	69	x	x	x	x
CS(=O)(=O)N(CC(=O)Nc1ccc(Br)cc1)c1ccc(Cl)c(C(F)(F)F)c1	x	0	x	x	x	x	x
O=C1c2c(O)cc(O)cc2O[C@@H](c2ccc(O)cc2)[C@@H]1O	x	0	x	x	x	x	x
CN(CC(=O)N1CCC(C(N)=O)CC1)S(=O)(=O)c1ccc(F)cc1	x	2	x	x	x	x	x
O=C(CN1CCOCC1)N1CCCCN2[C@H](C1)[C@H](c1ccc(/C=C/c3ccccc3)cc1)[C@@H]2CO	-1	x	7	x	x	x	x
Cc1ccc(S(=O)(=O)N2CC[C@H]3[C@@H](CO)N(C)c4ccc(C#Cc5cccnc5)cc4[C@H]32)cc1	2	x	21	x	x	x	x
C[C@H](CO)N1C[C@H](C)[C@@H](CN(C)S(=O)(=O)c2ccc(F)cc2)Oc2cc(-c3cccc(F)c3)ccc2S1(=O)=O	-2	x	118*	97*	104*	39*	42*
SMILES	KDM4C inh	IDH1 R132H inh	T cruzi growth-1	T cruzi growth-2	T cruzi growth-3	NIH3T3 tox	3T3 cytotox 2
C[C@H]1CCCCO[C@H](CN(C)Cc2ccncc2)[C@@H](C)CN([C@@H](C)CO)C(=O)c2cc(N(C)C)ccc2O1	0	0	15	x	x	x	x
CCCNC(=O)[C@H]1[C@H](CO)[C@H]2Cn3c(ccc(-c4ccccc4)c3=O)[C@@H]1N2C(=O)CC1CC1	0	x	106*	82	3	3	-8
C[C@@H]1CCCCO[C@H](CN(C)C(=O)CCCN(C)C)[C@@H](C)CN([C@H](C)CO)C(=O)c2cc(NC(=O)c3ccccc3)ccc2O1	2	3	99*	23	-38	-11	9
C[C@@H]1CN([C@H](C)CO)C(=O)c2cc(NC(=O)Nc3ccc(F)cc3)ccc2O[C@@H](C)CCCCO[C@@H]1CN(C)S(=O)(=O)c1ccccc1	17	10	103*	83	-13	-13	-3
CC(=O)NC[C@@H]1[C@H](c2ccccc2)[C@H](CO)N1C(=O)Cc1cccnc1	-1	x	u	-5	-15	0	-16
COc1cccc(C(=O)Nc2ccc3c(c2)C(=O)N(C)C[C@H](OC)[C@@H](C)CN(CCc2ccccc2)[C@H](C)CO3)c1	0	0	84	x	x	x	x
CC(C)CC#Cc1ccc([C@@H]2[C@@H](CO)N3CCCCN(C(=O)Nc4ccccc4)C[C@@H]23)cc1	-1	x	111*	97*	93	30	103*
O=C(C[C@@H]1CC[C@@H]2[C@H](COC[C@@H](O)CN2Cc2ccccc2F)O1)NCc1ccccc1F	0	x	4	x	x	x	x
COc1cccc(CN2CCN(Cc3cccc([N+](=O)[O-])c3)CC2)c1OC	x	-1	x	x	x	x	x
CN(C)C(=O)c1ccc(-c2ccc([C@@H]3[C@@H](CO)N4CCCCN(C(=O)C5CCCC5)C[C@H]34)cc2)cc1	x	x	21	x	x	x	x
C[C@@H]1CN([C@@H](C)CO)S(=O)(=O)c2ccc(-c3cccc(F)c3)cc2O[C@H]1CN(C)C(=O)Nc1cc(F)ccc1F	8	3	115*	101*	63	51*	57*
C[C@@H]1CN([C@H](C)CO)S(=O)(=O)c2ccc(C#CC(C)(C)O)cc2O[C@H]1CN(C)Cc1ccncc1	-1	16	u	87	84	44*	71*
CCCN(C)C[C@@H]1Oc2cc(C#Cc3ccccc3F)ccc2S(=O)(=O)N([C@@H](C)CO)C[C@@H]1C	0	0	u	112*	89	23	106*
Cc1ccc(NC(=O)CSc2nnc(C)n2-c2ccc(Cl)cc2)c(Br)c1	x	0	x	x	x	x	x

Screening results from PubChem BioAssay.
